From BindingDB's records for doi:10.1016/j.bmcl.2018.01.022 (Temple University, 2018) come the findings set out here.

The IC50 is the concentration needed to halve the response being measured. A higher IC50 goes with weaker potency.

The target of the test is T1, Ribonuclease P protein component (Staphylococcus aureus, UniProt P0A0H5).
T1 sequence (P0A0H5 whole entry): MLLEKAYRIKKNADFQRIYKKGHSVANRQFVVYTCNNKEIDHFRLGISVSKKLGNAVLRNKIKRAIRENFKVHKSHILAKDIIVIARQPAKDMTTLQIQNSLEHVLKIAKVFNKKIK
Put plainly: Inhibition of Staphylococcus aureus RnpA-mediated mRNA degradation after 15 to 30 mins by ethidium bromide staining based agarose gel electrophoresis. The method, boiled down:
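Recombinant S. aureus RnpA protein of ≥97% purity was tested in vitro for inhibition of its mRNA degradation activity, following the procedure previously described.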

Turning to `CC(C)c1ccc(OCC(=O)NNC(=S)NC(=O)c2ccno2)cc1`, the IC50 was > 500 µM.
